Series [1] can be described thus: Oral bioavailability in Wistar rat at 25 mg/kg. The format is ADME, organism-based. Conditions: in vivo.
Series [2] can be described thus: Oral bioavailability in beagle dog at 8 mg/kg. The format is ADME, organism-based, Canis lupus familiaris. Conditions: in vivo.
The subject of another series is Liver. The experiment in a line: Drug uptake in rat liver at 50 mg/kg, po. The format is ADME, organism-based. Further details: dose 50 mg/kg, route oral. Conditions: in vivo, read-out: Drug uptake.
Series [3] in a line: Drug excretion in rat feces at 50 mg/kg, po. The format is ADME, organism-based. Also noted: dose 50 mg/kg, route oral. Conditions: faeces, read-out: Drug excretion.
Series [4] is described as follows: Drug excretion in rat bile at 50 mg/kg, po. The settings on record: read-out: Drug excretion. The format is ADME, organism-based. Further details: dose 50 mg/kg, route oral.
Series [5] deals with Liver microsome. Nature of the series: Drug metabolism in human liver microsomes assessed as oxidative metabolism at 10 uM in presence of 0.4 uM ticlopidine CYP2B6/CYP2C19 inhibitor. The format is ADME. The method in brief:
(§1)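 Pooled human liver microsomes (1 mg/ml, mixed-gender, 50 donors), 10 µM Rh2, 2 mM NADPH and selective inhibitor in 100 mM potassium phosphate pH 7.4; 37°C, 60 min; ice-cold acetonitrile stop; uninhibited controls; duplicates; formation of M1-2, M1-3 and M1-4+M1-5 quantified by LC/ion-trap MSn.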
A general note: Microsomes from liver hold many membrane-bound enzymes, among them those of drug oxidation.

The subject of series [6] is Liver microsome. The experiment in a line: Drug metabolism in human liver microsomes assessed as oxidative metabolism at 10 uM in presence of 1 uM sulfaphenazole CYP2C9 inhibitor. The format is ADME. The method in brief:
as §1

The test system of series [7] is Liver microsome. The experiment in a line: Drug metabolism in human liver microsomes assessed as oxidative metabolism at 10 uM in presence of 10 uM ketoconazole CYP3A inhibitor. The format is ADME. The method in brief: as §1
The target of the next series is T1, Cytochrome P450 1A2 (Homo sapiens, UniProt P05177).
T1 sequence (P05177 whole entry): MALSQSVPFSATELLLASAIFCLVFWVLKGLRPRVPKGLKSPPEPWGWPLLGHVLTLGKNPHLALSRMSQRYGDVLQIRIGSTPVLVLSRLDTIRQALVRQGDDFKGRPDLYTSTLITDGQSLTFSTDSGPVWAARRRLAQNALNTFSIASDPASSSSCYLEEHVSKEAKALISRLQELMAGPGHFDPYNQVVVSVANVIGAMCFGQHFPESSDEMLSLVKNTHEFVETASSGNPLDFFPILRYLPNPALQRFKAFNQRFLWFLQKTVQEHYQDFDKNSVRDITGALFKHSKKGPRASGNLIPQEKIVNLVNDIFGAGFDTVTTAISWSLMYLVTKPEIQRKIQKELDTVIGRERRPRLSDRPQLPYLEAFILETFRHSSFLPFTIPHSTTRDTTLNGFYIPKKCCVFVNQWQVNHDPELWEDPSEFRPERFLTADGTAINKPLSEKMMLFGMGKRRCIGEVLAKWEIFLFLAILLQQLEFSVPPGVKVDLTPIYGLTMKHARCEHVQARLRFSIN
The experiment in a line: Drug metabolism in human recombinant CYP1A2 mediated oxidative metabolism at 10 uM. The format is ADME. The settings on record: recombinant enzyme. The method in brief:
(§2)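 Recombinant human P450 at 50 nM incubated with 10 µM Rh2 and 2 mM NADPH in 100 mM potassium phosphate pH 7.4, 37°C, 60 min; ice-cold acetonitrile stop; duplicates; metabolites detected by LC/ion-trap MSn.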

The next series addresses T2, Cytochrome P450 2B6 (Homo sapiens, UniProt P20813).
T2 sequence (P20813 whole entry): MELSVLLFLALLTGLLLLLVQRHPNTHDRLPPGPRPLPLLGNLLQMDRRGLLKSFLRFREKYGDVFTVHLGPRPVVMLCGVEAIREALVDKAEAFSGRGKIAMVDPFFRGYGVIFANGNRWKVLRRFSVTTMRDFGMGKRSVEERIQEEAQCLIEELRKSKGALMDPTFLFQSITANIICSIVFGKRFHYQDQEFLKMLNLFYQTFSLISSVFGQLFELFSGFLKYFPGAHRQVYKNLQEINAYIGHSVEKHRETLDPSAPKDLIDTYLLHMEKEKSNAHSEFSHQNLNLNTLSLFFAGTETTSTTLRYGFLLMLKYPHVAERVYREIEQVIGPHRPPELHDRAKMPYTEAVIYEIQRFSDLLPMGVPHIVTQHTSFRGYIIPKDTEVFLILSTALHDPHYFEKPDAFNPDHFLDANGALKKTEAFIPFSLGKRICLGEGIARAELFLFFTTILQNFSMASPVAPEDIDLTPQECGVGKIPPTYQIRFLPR
The experiment in a line: Drug metabolism in human recombinant CYP2B6 mediated oxidative metabolism at 10 uM. The format is ADME. The settings on record: recombinant enzyme. The method in brief:
as §2

In a further series the target is T3, Cytochrome P450 2C8 (Homo sapiens, UniProt P10632).
T3 sequence (P10632 whole entry): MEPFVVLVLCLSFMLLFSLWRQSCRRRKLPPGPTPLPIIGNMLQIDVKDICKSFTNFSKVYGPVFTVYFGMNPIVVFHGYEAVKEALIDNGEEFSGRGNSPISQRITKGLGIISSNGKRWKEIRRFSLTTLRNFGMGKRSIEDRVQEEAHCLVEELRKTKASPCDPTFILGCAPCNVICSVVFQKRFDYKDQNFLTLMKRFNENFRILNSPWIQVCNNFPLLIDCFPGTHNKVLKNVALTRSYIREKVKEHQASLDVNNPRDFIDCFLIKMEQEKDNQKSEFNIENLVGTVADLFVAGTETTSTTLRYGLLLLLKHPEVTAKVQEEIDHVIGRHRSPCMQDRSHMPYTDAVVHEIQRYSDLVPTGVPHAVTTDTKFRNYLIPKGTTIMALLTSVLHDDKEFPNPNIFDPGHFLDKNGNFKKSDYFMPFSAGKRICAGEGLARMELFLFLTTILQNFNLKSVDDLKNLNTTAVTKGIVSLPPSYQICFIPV
The experiment in a line: Drug metabolism in human recombinant CYP2C8 mediated oxidative metabolism at 10 uM. The format is ADME. The settings on record: recombinant enzyme. A digest of the protocol:
as §2

The next series has as its target Cytochrome P450 2C9 (Homo sapiens, UniProt P11712). Nature of the series: Drug metabolism in human recombinant CYP2C9 mediated oxidative metabolism at 10 uM. The format is ADME. Conditions: recombinant enzyme. A digest of the protocol: as §2
In another series the target is Cytochrome P450 2C19 (Homo sapiens, UniProt P33261). Nature of the series: Drug metabolism in human recombinant CYP2C19 mediated oxidative metabolism at 10 uM. The format is ADME. The settings on record: recombinant enzyme. The method in brief: as §2
Chain of Cytochrome P450 2C19 (P33261 whole entry): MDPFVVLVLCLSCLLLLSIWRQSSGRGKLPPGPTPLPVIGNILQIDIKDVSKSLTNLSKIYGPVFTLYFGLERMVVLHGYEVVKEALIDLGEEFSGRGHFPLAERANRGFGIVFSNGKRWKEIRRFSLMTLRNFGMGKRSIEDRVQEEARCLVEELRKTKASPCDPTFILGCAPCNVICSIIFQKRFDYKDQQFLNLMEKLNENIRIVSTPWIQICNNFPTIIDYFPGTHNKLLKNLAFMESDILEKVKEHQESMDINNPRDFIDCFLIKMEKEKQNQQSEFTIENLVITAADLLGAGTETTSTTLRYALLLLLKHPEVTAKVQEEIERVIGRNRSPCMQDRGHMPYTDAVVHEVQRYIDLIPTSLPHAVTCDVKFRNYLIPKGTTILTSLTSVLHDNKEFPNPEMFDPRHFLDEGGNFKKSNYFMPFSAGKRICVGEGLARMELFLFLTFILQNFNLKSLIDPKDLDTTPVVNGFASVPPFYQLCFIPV
The next series concerns the target Cytochrome P450 2D6 (Homo sapiens, UniProt P10635). The experiment in a line: Drug metabolism in human recombinant CYP2D6 mediated oxidative metabolism at 10 uM. The format is ADME. Conditions: recombinant enzyme. A digest of the protocol:
as §2

A further series deals with T4, Cytochrome P450 4A11 (Homo sapiens, UniProt Q02928).
T4 sequence (Q02928 whole entry): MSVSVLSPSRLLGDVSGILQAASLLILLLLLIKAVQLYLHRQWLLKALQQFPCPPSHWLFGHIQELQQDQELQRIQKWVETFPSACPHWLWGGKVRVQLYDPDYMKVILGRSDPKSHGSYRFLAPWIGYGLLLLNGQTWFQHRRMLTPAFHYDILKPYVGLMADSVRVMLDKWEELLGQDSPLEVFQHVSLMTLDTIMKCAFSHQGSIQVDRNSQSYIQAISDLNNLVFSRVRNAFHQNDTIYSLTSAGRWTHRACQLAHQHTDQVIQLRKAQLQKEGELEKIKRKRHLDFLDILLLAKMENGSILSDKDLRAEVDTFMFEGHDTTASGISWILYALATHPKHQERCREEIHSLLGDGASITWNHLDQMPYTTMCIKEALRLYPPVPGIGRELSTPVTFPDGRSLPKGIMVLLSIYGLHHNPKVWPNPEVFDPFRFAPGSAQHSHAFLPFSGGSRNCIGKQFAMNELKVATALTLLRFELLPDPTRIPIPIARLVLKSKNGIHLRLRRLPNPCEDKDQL
Nature of the series: Drug metabolism in human recombinant CYP4A11 mediated oxidative metabolism at 10 uM. The format is ADME. The settings on record: recombinant enzyme. The method in brief:
as §2

Molecules are shown by their SMILES.

Chain of Cytochrome P450 2C9 (P11712 whole entry): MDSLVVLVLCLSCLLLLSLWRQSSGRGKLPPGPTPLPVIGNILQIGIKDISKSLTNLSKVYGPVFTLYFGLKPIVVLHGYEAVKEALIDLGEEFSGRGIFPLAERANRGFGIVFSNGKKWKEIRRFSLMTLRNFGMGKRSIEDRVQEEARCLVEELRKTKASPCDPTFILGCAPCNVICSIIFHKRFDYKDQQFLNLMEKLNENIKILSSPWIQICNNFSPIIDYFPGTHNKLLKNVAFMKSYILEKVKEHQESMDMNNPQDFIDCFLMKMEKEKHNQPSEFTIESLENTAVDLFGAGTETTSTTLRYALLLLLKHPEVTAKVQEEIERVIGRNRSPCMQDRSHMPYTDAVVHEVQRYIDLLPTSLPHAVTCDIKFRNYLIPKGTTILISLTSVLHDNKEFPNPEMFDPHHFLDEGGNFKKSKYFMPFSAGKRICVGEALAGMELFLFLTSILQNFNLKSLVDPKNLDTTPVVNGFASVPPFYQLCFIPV
Chain of Cytochrome P450 2D6 (P10635 whole entry): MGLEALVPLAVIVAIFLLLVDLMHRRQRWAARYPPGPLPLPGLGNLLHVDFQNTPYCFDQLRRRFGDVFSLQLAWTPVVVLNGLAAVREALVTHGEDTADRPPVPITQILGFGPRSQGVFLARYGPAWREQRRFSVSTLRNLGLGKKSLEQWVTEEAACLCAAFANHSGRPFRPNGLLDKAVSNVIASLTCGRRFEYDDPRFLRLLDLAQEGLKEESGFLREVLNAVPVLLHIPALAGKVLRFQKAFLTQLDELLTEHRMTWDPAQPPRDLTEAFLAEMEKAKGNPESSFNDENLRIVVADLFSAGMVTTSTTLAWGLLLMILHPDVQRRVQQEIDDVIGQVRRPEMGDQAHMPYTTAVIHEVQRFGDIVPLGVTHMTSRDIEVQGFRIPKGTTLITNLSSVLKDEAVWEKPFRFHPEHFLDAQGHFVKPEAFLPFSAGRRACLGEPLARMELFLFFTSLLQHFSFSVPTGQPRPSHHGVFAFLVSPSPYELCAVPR

As usually defined, the bioavailability is dose-corrected exposure relative to a reference, in per cent. Low values mean poor availability, high ones good availability. For `CC(C)=CCC[C@](C)(O)[C@H]1CC[C@]2(C)[C@@H]1[C@H](O)C[C@@H]1[C@@]3(C)CC[C@H](O[C@@H]4O[C@H](CO)[C@@H](O)[C@H](O)[C@H]4O)C(C)(C)[C@@H]3CC[C@]12C` [GINSENOSIDE RH2], the bioavailability in series [1] came out at 28%; in [2] it was 55%. In addition, in the series with Liver, the concentration was determined as 60 µM. Besides, the dose excreted in series [3] and in [4] was below 10% each time. In addition, the Drug metabolism entry was “metabolite_detected” in the series with Liver microsome [5]; “metabolite_detected” with Liver microsome [6]; “metabolite_not_detected” in the series on Liver microsome [7]; “metabolite_not_detected” on Cytochrome P450 1A2; “metabolite_not_detected” on Cytochrome P450 2B6; “metabolite_not_detected” on Cytochrome P450 2C8. For the same molecule, the Drug metabolism entry at Cytochrome P450 2C9, at Cytochrome P450 2C19, at Cytochrome P450 2D6 and at Cytochrome P450 4A11 was “metabolite_not_detected” in each case.

The values are drawn from ChEMBL document CHEMBL3525925, “In vitro studies on the oxidative metabolism of 20(s)-ginsenoside Rh2 in human, monkey, dog, rat, and mouse liver microsomes, and human liver s9” (Drug Metab Dispos, 2012).
